Assay results taken from ChEMBL document CHEMBL5131497, “Design, Synthesis, and Characterization of TNP-2198, a Dual-Targeted Rifamycin-Nitroimidazole Conjugate with Potent Activity against Microaerophilic and Anaerobic Bacterial Pathogens” (J Med Chem, 2022).
Values after ≈ are worked out from the molar mass of the structure shown.

Columns and labels:
Assay type in all cases: functional
Clostridioides difficile [1] = assay: Antibacterial activity against rifampicin-resistant Clostridioides difficile CB1934 harboring rpoBQ489K mutant at 1:1 compound to metronidazole molar ratio measured after 3 days in presence of metronidazole; conditions: CB1934, 72 h, time 3 day
Prevotella disiens [2] = assay: Antibacterial activity against Prevotella disiens MMX 3457
Helicobacter pylori [3] = assay: Antibacterial activity against Helicobacter pylori clinical isolate China
Helicobacter pylori [4] = assay: Antibacterial activity against rifampicin-resistant Helicobacter pylori CB1903 harboring rpoBD530V mutant at 1:1 compound to metronidazole molar ratio measured after 5 days in presence of metronidazole by agar dilution method; conditions: CB1903, 120 h, time 5 day
Summary of the method: (§1)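 Agar dilution per CLSI. Wild-type ATCC 700392 (CB1531) and its derivatives carry defined resistance determinants. Drugs, alone or in 1:1 molar mixtures, were diluted 2-fold from 100× stocks into Mueller–Hinton agar with aged (≥2 weeks) sheep blood (5% v/v). MIC read after 5 days at 35 °C under microaerobic conditions from a campylobacter gas-generating system.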

Clostridioides difficile [5] = assay: Antibacterial activity against rifampicin-resistant Clostridioides difficile harboring rpoBQ489K mutant
Helicobacter pylori [6] = assay: Antibacterial activity against Helicobacter pylori clinical isolate USA
Prevotella bivia = assay: Antibacterial activity against Prevotella bivia ATCC 29303/MMX 5718
Peptostreptococcus sp. = assay: Antibacterial activity against Peptostreptococcus magnus ATCC 14956
Staphylococcus aureus = assay: Antibacterial activity against Staphylococcus aureus ATCC 29213
Helicobacter pylori [7] = assay: Antibacterial activity against rifampicin-resistant Helicobacter pylori CB1902 harboring rpoBV149F mutant at 1:1 compound to metronidazole molar ratio measured after 5 days in presence of metronidazole by agar dilution method; conditions: CB1902, 120 h, time 5 day; summary of the method: as §1
Gardnerella vaginalis [8] = assay: Antibacterial activity against Gardnerella vaginalis ATCC 49145
Clostridioides difficile [9] = assay: Antibacterial activity against Clostridioides difficile ATCC 9689
Helicobacter pylori [10] = assay: Antibacterial activity against metronidazole-resistant Helicobacter pylori CB1573 harboring rdxAR16S mutant measured after 5 days by agar dilution method; conditions: CB1573, 120 h, time 5 day; summary of the method: as §1
Clostridioides difficile [11] = assay: Antibacterial activity against Clostridioides difficile BAA 1382
Clostridioides difficile [12] = assay: Antibacterial activity against rifampicin/fluoroquinolone-resistant Clostridioides difficile CB1940 harboring rpoBQ489K/gyrAA118S mutant at 1:1 compound to metronidazole molar ratio measured after 3 days in presence of metronidazole; conditions: CB1940, 72 h, time 3 day
Bifidobacterium longum = assay: Antibacterial activity against Bifidobacterium longum ATCC 15707
Bacteroides uniformis = assay: Antibacterial activity against Bacteroides uniformis MMX 1277
Clostridioides difficile [13] = assay: Antibacterial activity against fluoroquinolone-resistant Clostridioides difficile CB1941 harboring gyrAD71Y/T82A mutant measured after 3 days; conditions: CB1941, 72 h, time 3 day
Fusobacterium nucleatum = assay: Antibacterial activity against Fusobacterium nucleatum ATCC 25586
Clostridioides difficile [14] = assay: Antibacterial activity against fluoroquinolone-resistant Clostridioides difficile CB1939 at 1:1 compound to metronidazole molar ratio measured after 3 days in presence of metronidazole; conditions: CB1939, 72 h, time 3 day
Clostridioides difficile [15] = assay: Antibacterial activity against Clostridioides difficile clinical isolate China
Helicobacter pylori [16] = assay: Antibacterial activity against rifampicin-resistant Helicobacter pylori CB1903 harboring rpoBD530V mutant measured after 5 days by agar dilution method; conditions: CB1903, 120 h, time 5 day; summary of the method: as §1
Clostridioides difficile [17] = assay: Antibacterial activity against rifampicin-resistant Clostridioides difficile CB1934 harboring rpoBQ489K mutant measured after 3 days; conditions: CB1934, 72 h, time 3 day
Clostridioides difficile [18] = assay: Antibacterial activity against rifampicin/fluoroquinolone-resistant Clostridioides difficile CB1940 harboring rpoBQ489K/gyrAA118S mutant measured after 3 days; conditions: CB1940, 72 h, time 3 day
Veillonella parvula = assay: Antibacterial activity against Veillonella parvula ATCC 17745 MMX 1272
Helicobacter pylori [19] = assay: Antibacterial activity against Helicobacter pylori ATCC 700392 at 1:1 compound to metronidazole molar ratio measured after 5 days in presence of metronidazole by agar dilution method; conditions: ATCC 700392, 120 h, time 5 day; summary of the method: as §1
Prevotella intermedia = assay: Antibacterial activity against Prevotella intermedia ATCC 25611 MMX 3002
Clostridioides difficile [20] = assay: Antibacterial activity against rifampicin/fluoroquinolone-resistant Clostridioides difficile CB1942 harboring rpoBQ489K/gyrAD71Y/T82A mutant at 1:1 compound to metronidazole molar ratio measured after 3 days in presence of metronidazole; conditions: CB1942, 72 h, time 3 day
Clostridioides difficile [21] = assay: Antibacterial activity against fluoroquinolone-resistant Clostridioides difficile CB1941 harboring gyrAD71Y/T82A mutant at 1:1 compound to metronidazole molar ratio measured after 3 days in presence of metronidazole; conditions: CB1941, 72 h, time 3 day
Prevotella disiens [22] = assay: Antibacterial activity against Prevotella disiens MMX 3446
[23] = system: Bacteroides thetaiotaomicron; assay: Antibacterial activity against metronidazole-resistant Bacteroides thetaiotaomicron MMX 3409
Helicobacter pylori [24] = assay: Antibacterial activity against rifampicin-resistant Helicobacter pylori CB1614 harboring rpoBL525I/D530N at 1:1 compound to metronidazole molar ratio measured after 5 days in presence of metronidazole by agar dilution method; conditions: CB1614, 120 h, time 5 day; summary of the method: as §1
[25] = system: Porphyromonas asaccharolytica; assay: Antibacterial activity against metronidazole-resistant Prevotella asaccharolytica MMX 3552
Clostridioides difficile [26] = assay: Antibacterial activity against rifampicin/fluoroquinolone-resistant Clostridioides difficile CB1942 harboring rpoBQ489K/gyrAD71Y/T82A mutant measured after 3 days; conditions: CB1942, 72 h, time 3 day
Actinomyces naeslundii = assay: Antibacterial activity against Actinomyces naeslundii ATCC 1210
Gardnerella vaginalis [27] = assay: Antibacterial activity against Gardnerella vaginalis ATCC 14018
Helicobacter pylori [28] = assay: Antibacterial activity against metronidazole-resistant Helicobacter pylori CB1573 harboring rdxAR16S mutant at 1:1 compound to metronidazole molar ratio measured after 5 days in presence of metronidazole by agar dilution method; conditions: CB1573, 120 h, time 5 day; summary of the method: as §1
Helicobacter pylori [29] = assay: Antibacterial activity against Helicobacter pylori infected in C57/BL6 mouse assessed as bacterial load in stomach at 10 mg/kg administered twice daily via oral gavage starting from 7 days post inoculation and administered for 7 days (reference value: 5.25 log10CFU); conditions: time 7 day

Structure (SMILES): CO[C@H]1/C=C/O[C@@]2(C)Oc3c(C)c(O)c4c(O)c(c(/C=N/N5CCN(C)CC5)c(O)c4c3C2=O)NC(=O)/C(C)=C\C=C\[C@H](C)[C@H](O)[C@@H](C)[C@@H](O)[C@@H](C)[C@H](OC(C)=O)[C@@H]1C [RIFAMPIN]
- MIC (Clostridioides difficile [1]): 2 µg/mL
- MIC (Prevotella disiens [2]): 0.5 µg/mL (≈ 0.608 µM)
- MIC (Helicobacter pylori [3]): ≤ 0.06 µg/mL
- MIC90 (Helicobacter pylori [3]): 0.5 µg/mL (≈ 0.608 µM)
- MIC (Helicobacter pylori [4]): 16 µg/mL
- MIC (Clostridioides difficile [5]): 0.25 µg/mL (≈ 0.304 µM)
- MIC (Helicobacter pylori [6]): ≥ 0.007 µg/mL
- MIC (Prevotella bivia): 0.5 µg/mL (≈ 0.608 µM)
- MIC (Peptostreptococcus sp.): 1 µg/mL (≈ 1.22 µM)
- MIC (Staphylococcus aureus): 0.008 µg/mL (≈ 0.00972 µM)
- MIC (Helicobacter pylori [7]): 8 µg/mL
- MIC (Gardnerella vaginalis [8]): 0.5 µg/mL (≈ 0.608 µM)
- MIC (Clostridioides difficile [9]): 0.001 µg/mL (≈ 0.00122 µM)
- MIC (Helicobacter pylori [10]): 0.5 µg/mL (≈ 0.608 µM)
- MIC (Clostridioides difficile [11]): 0.001 µg/mL (≈ 0.00122 µM)
- MIC (Clostridioides difficile [12]): 2 µg/mL
- MIC (Bifidobacterium longum): 0.5 µg/mL (≈ 0.608 µM)
- MIC (Bacteroides uniformis): 0.5 µg/mL (≈ 0.608 µM)
- MIC (Clostridioides difficile [13]): ≤ 0.03 µg/mL
- MIC (Fusobacterium nucleatum): 0.5 µg/mL (≈ 0.608 µM)
- MIC (Clostridioides difficile [14]): ≤ 0.03 µg/mL
- MIC (Clostridioides difficile [15]): 0.06 µg/mL (≈ 0.0729 µM)
- MIC90 (Clostridioides difficile [15]): ≥ 128 µg/mL
- MIC (Helicobacter pylori [16]): > 32 µg/mL
- MIC (Clostridioides difficile [17]): > 32 µg/mL
- MIC (Clostridioides difficile [18]): > 32 µg/mL
- MIC (Veillonella parvula): 4 µg/mL (≈ 4.86 µM)
- MIC (Helicobacter pylori [19]): 0.5 µg/mL
- MIC (Prevotella intermedia): 0.12 µg/mL (≈ 0.146 µM)
- MIC (Clostridioides difficile [20]): 2 µg/mL
- MIC (Clostridioides difficile [21]): ≤ 0.03 µg/mL
- MIC (Prevotella disiens [22]): 0.12 µg/mL (≈ 0.146 µM)
- MIC [23]: 0.5 µg/mL (≈ 0.608 µM)
- MIC (Helicobacter pylori [24]): 8 µg/mL
- MIC [25]: 0.004 µg/mL (≈ 0.00486 µM)
- MIC (Clostridioides difficile [26]): > 32 µg/mL
- MIC (Actinomyces naeslundii): 0.03 µg/mL (≈ 0.0365 µM)
- MIC (Gardnerella vaginalis [27]): 0.5 µg/mL (≈ 0.608 µM)
- MIC (Helicobacter pylori [28]): 0.25 µg/mL

Structure (SMILES): CC[C@H]1OC(=O)[C@H](C)[C@@H](O[C@H]2C[C@@](C)(OC)[C@@H](O)[C@H](C)O2)[C@H](C)[C@@H](O[C@@H]2O[C@H](C)C[C@H](N(C)C)[C@H]2O)[C@](C)(OC)C[C@@H](C)C(=O)[C@H](C)[C@@H](O)[C@]1(C)O [CLARITHROMYCIN]
- Activity (Helicobacter pylori [29]): 2.85 log10CFU
